Reference: ChEMBL document CHEMBL5058577, “EUbOPEN Chemogenomics Library 2 (Multiplex)” (2022)

System: HEK-293T
Experiment: Multiplex assay against HEK293T
Type: toxicity, cell-based
Conditions: human
In short: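 On a CQ1 microscope at 37°C and 5% CO2, live cells were imaged after compound addition. They had been stained at seeding with Hoechst33342, BioTracker Green Microtubule Cytoskeleton Dye, MitoTracker Red and Annexin V Alexa Fluor 680. CellPathfinder machine-learning gating assigned cells to Hoechst high-intensity objects or normal cells, normal cells to healthy, pyknosed or fragmented nuclei, and pyknosed cells to mitotic or apoptotic. Tubulin, mitochondrial-mass and membrane-permeability phenotypes are per cents of healthy-nucleus cells.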

[1] = 12 h, 1 µM, compound concentration 1 uM, replicate 1
[2] = 12 h, 1 µM, compound concentration 1 uM, replicate 2
[3] = 12 h, 10 µM, compound concentration 10 uM, replicate 1
[4] = 12 h, 10 µM, compound concentration 10 uM, replicate 2
[5] = 24 h, 1 µM, compound concentration 1 uM, replicate 1
[6] = 24 h, 1 µM, compound concentration 1 uM, replicate 2
[7] = 24 h, 10 µM, compound concentration 10 uM, replicate 1
[8] = 24 h, 10 µM, compound concentration 10 uM, replicate 2
[9] = 48 h, 1 µM, compound concentration 1 uM, replicate 1
[10] = 48 h, 1 µM, compound concentration 1 uM, replicate 2
[11] = 48 h, 10 µM, compound concentration 10 uM, replicate 1
[12] = 48 h, 10 µM, compound concentration 10 uM, replicate 2

OCCCNc1cc(-c2ccnc(Nc3cccc(Cl)c3)n2)ccn1
Population Apoptotic (%) [1]: 66% | Population Fragmented Nuclei (%) [1]: 9% | Population Healthy Nuclei (%) [1]: 66% | Population Hoechst High Intensity Objects (%) [1]: 14% | Population Membrane Permeable-Phenotype (%) [1]: 0% | Population Mitochondria Different-Phenotype (%) [1]: 82% | Population Mitotic Cells (%) [1]: 33% | Population Normal (%) [1]: 85% | Population Pyknosed Nuclei (%) [1]: 24% | Population Tubulin-Different-Phenotype (%) [1]: 75% | Total Cell Count [1]: 204 | Population Apoptotic (%) [2]: 65% | Population Fragmented Nuclei (%) [2]: 8% | Population Healthy Nuclei (%) [2]: 74% | Population Hoechst High Intensity Objects (%) [2]: 11% | Population Mitochondria Different-Phenotype (%) [2]: 88% | Population Mitotic Cells (%) [2]: 34% | Population Normal (%) [2]: 88% | Population Pyknosed Nuclei (%) [2]: 16% | Population Tubulin-Different-Phenotype (%) [2]: 57% | Total Cell Count [2]: 173 | Population Apoptotic (%) [3]: 78% | Population Fragmented Nuclei (%) [3]: 14% | Population Healthy Nuclei (%) [3]: 55% | Population Hoechst High Intensity Objects (%) [3]: 30% | Population Membrane Permeable-Phenotype (%) [3]: 1% | Population Mitochondria Different-Phenotype (%) [3]: 83% | Population Mitotic Cells (%) [3]: 21% | Population Normal (%) [3]: 69% | Population Pyknosed Nuclei (%) [3]: 30% | Population Tubulin-Different-Phenotype (%) [3]: 80% | Total Cell Count [3]: 249 | Population Apoptotic (%) [4]: 75% | Population Healthy Nuclei (%) [4]: 67% | Population Hoechst High Intensity Objects (%) [4]: 41% | Population Membrane Permeable-Phenotype (%) [4]: 10% | Population Mitochondria Different-Phenotype (%) [4]: 85% | Population Mitotic Cells (%) [4]: 25% | Population Normal (%) [4]: 58% | Population Pyknosed Nuclei (%) [4]: 18% | Population Tubulin-Different-Phenotype (%) [4]: 72% | Total Cell Count [4]: 224 | Population Apoptotic (%) [5]: 91% | Population Fragmented Nuclei (%) [5]: 10% | Population Healthy Nuclei (%) [5]: 66% | Population Hoechst High Intensity Objects (%) [5]: 14% | Population Membrane Permeable-Phenotype (%) [5]: 0% | Population Mitochondria Different-Phenotype (%) [5]: 80% | Population Mitotic Cells (%) [5]: 8% | Population Normal (%) [5]: 85% | Population Pyknosed Nuclei (%) [5]: 22% | Population Tubulin-Different-Phenotype (%) [5]: 61% | Total Cell Count [5]: 228 | Population Apoptotic (%) [6]: 77% | Population Fragmented Nuclei (%) [6]: 13% | Population Healthy Nuclei (%) [6]: 76% | Population Hoechst High Intensity Objects (%) [6]: 15% | Population Mitochondria Different-Phenotype (%) [6]: 86% | Population Mitotic Cells (%) [6]: 22% | Population Normal (%) [6]: 84% | Population Pyknosed Nuclei (%) [6]: 10% | Total Cell Count [6]: 202 | Population Apoptotic (%) [7]: 71% | Population Fragmented Nuclei (%) [7]: 16% | Population Healthy Nuclei (%) [7]: 44% | Population Hoechst High Intensity Objects (%) [7]: 41% | Population Membrane Permeable-Phenotype (%) [7]: 0% | Population Mitochondria Different-Phenotype (%) [7]: 85% | Population Mitotic Cells (%) [7]: 28% | Population Normal (%) [7]: 58% | Population Pyknosed Nuclei (%) [7]: 38% | Population Tubulin-Different-Phenotype (%) [7]: 88% | Total Cell Count [7]: 237 | Population Apoptotic (%) [8]: 78% | Population Fragmented Nuclei (%) [8]: 15% | Population Healthy Nuclei (%) [8]: 54% | Population Hoechst High Intensity Objects (%) [8]: 45% | Population Membrane Permeable-Phenotype (%) [8]: 3% | Population Mitochondria Different-Phenotype (%) [8]: 91% | Population Mitotic Cells (%) [8]: 21% | Population Normal (%) [8]: 54% | Population Pyknosed Nuclei (%) [8]: 29% | Population Tubulin-Different-Phenotype (%) [8]: 82% | Total Cell Count [8]: 207 | Population Apoptotic (%) [9]: 82% | Population Fragmented Nuclei (%) [9]: 12% | Population Healthy Nuclei (%) [9]: 51% | Population Hoechst High Intensity Objects (%) [9]: 18% | Population Membrane Permeable-Phenotype (%) [9]: 1% | Population Mitochondria Different-Phenotype (%) [9]: 88% | Population Mitotic Cells (%) [9]: 17% | Population Normal (%) [9]: 81% | Population Pyknosed Nuclei (%) [9]: 35% | Population Tubulin-Different-Phenotype (%) [9]: 68% | Total Cell Count [9]: 232 | Population Apoptotic (%) [10]: 61% | Population Fragmented Nuclei (%) [10]: 17% | Population Healthy Nuclei (%) [10]: 65% | Population Hoechst High Intensity Objects (%) [10]: 21% | Population Membrane Permeable-Phenotype (%) [10]: 0% | Population Mitochondria Different-Phenotype (%) [10]: 84% | Population Mitotic Cells (%) [10]: 38% | Population Normal (%) [10]: 78% | Population Pyknosed Nuclei (%) [10]: 17% | Population Tubulin-Different-Phenotype (%) [10]: 59% | Total Cell Count [10]: 193 | Population Apoptotic (%) [11]: 71% | Population Fragmented Nuclei (%) [11]: 16% | Population Healthy Nuclei (%) [11]: 46% | Population Hoechst High Intensity Objects (%) [11]: 57% | Population Membrane Permeable-Phenotype (%) [11]: 1% | Population Mitochondria Different-Phenotype (%) [11]: 78% | Population Mitotic Cells (%) [11]: 28% | Population Normal (%) [11]: 42% | Population Pyknosed Nuclei (%) [11]: 37% | Population Tubulin-Different-Phenotype (%) [11]: 76% | Total Cell Count [11]: 262 | Population Apoptotic (%) [12]: 83% | Population Fragmented Nuclei (%) [12]: 25% | Population Hoechst High Intensity Objects (%) [12]: 56% | Population Membrane Permeable-Phenotype (%) [12]: 8% | Population Mitochondria Different-Phenotype (%) [12]: 85% | Population Mitotic Cells (%) [12]: 16% | Population Normal (%) [12]: 43% | Population Pyknosed Nuclei (%) [12]: 28% | Population Tubulin-Different-Phenotype (%) [12]: 79% | Total Cell Count [12]: 238
